Screens deposited in PubChem by Johns Hopkins Ion Channel Center.
TRPC6 inh: inhibitors of mouse TRPC6 channel; B-score at 10 µM; HEK293-TRPC6, membrane potential dye, ACh-evoked depolarization; stronger effect = lower value; Q61143; 1.1% of 310,000 active;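 active = B-score under library mean minus 3 SD, initial fluorescence not abnormally high, positive integrated signal ratio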;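 also: B-score derived from integrated fluorescence ratio over the kinetic read; more negative B-score means stronger inhibition of depolarization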
TRPC4 PAM: allosterically enhances the mouse TRPC4 cation channel. HEK293 TRPC4beta/mu-opioid, DAMGO EC20, Fluo-4 Ca2+ flux; stronger effect = higher value. B-score at 10 µM. AID 2227. 0.42% of 310,000 active;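 active = B-score of calcium response area above 5 SD of library B-scores, with initial fluorescence ratio within 5 SD of library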
TRPC4 inh: inhibitors of mouse TRPC4 channel; Q9QUQ5; B-score at 10 µM; HEK293 TRPC4beta/mu-opioid, DAMGO-evoked Fluo4 calcium flux; stronger effect = lower value; AID 2247; 0.39% of 300,000 active;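 active = B-score over 3 SD under the library average, no early fluorescence shift, positive overall ratio signal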
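System: stable TRPC4beta/mu-opioid receptor HEK293 cells; Dosing: single-point compound dosing; Measured by: Fluo4 Ca2+ flux fluorescence; Read-out basis: per-well B score of integrated baseline-normalized Fluo4 ratio.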
TRPC6 act: activates the mouse TRPC6 cation channel. Q61143. HEK293-TRPC6 membrane potential dye fluorescence; stronger effect = higher value. B-score at 10 µM. 0.13% of 310,000 active;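 active = B-score of the integrated fluorescence ratio above library mean plus 3 SD, and starting fluorescence ratio within library mean plus 5 SD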;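 also: higher score means more depolarization so channel activation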
TRPC4 act: TRPC4 (mouse) channel activation | Q9QUQ5 | AID 2237 | 0.49% of 310,000 active | HEK293 TRPC4beta/mu-opioid, Fluo4 calcium fluorescence; stronger effect = higher value | B-score at 10 µM;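 active = B-score above 5 SD of library B-scores, and initial fluorescence ratio not above library mean plus 5 SD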;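 also: positive B-score marks a calcium rise read as TRPC4 activation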
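system = HEK293 cells stably co-expressing mouse TRPC4beta and mu-opioid receptor | schedule = Fluo4 dye loading 45 min at room temperature, 110 s recording | measure = B-scored integrated calcium fluorescence ratio | signal = Fluo4 calcium-sensitive dye fluorescence, kinetic, 1 Hz baseline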
Each line names hits and unclear results; the compound was inactive in the other large screens. Shown are actives, neighbours in structure and some others; about 2.3% of the full set was active somewhere.

COCCN1CCN(c2c3c(nc4cc(-c5cccc(F)c5)nn24)CCC3)CC1	TRPC4 PAM 11, TRPC4 act 60
C=CCn1c(SCC(=O)OC)nc2sc3c(c2c1=O)CCN(C)C3	TRPC6 inh -5.7
CCCNS(=O)(=O)c1cc(Br)cc2c1N(C(=O)CC)CC2	none
CCNC(=O)NC(=O)COC(=O)c1cccc(S(=O)(=O)N2CC3(C)CC2CC(C)(C)C3)c1 (stereo not given)	none
COC(=O)c1ccc(S(=O)(=O)N2CCN(C)CC2)n1C	none
CCCn1c(N)c(N(CCOC)C(=O)c2ccc([N+](=O)[O-])cc2Cl)c(=O)[nH]c1=O	none
Cc1ccc(-c2csc(NC(=O)C3CC=CCC3C(=O)O)c2C(=O)OC(C)C)cc1 (stereo not given)	TRPC4 inh -5
CN(Cc1ccccc1NCC(=O)Nc1ccccc1C#N)C1CCCCC1	TRPC4 inh -6
CC(C(=O)NCC1CCCO1)n1cc([N+](=O)[O-])cn1 (stereo not given)	none
O=C1c2cccc3c(O)ccc(c23)C(=O)N1c1ccc(Cl)cc1	none
Cc1ccc2c(C)c(C(=O)N(Cc3cccs3)C3CCS(=O)(=O)C3)oc2c1 (stereo not given)	TRPC4 act 61
O=C(CC1C(=O)NCCN1Cc1cccc(Oc2ccccc2)c1)NCCc1ccccn1 (stereo not given)	TRPC4 act 115
COc1ccc2sc(N(CCN(C)C)C(=O)c3cc(Cl)sc3Cl)nc2c1	none
CCOC(=O)c1nn(-c2ccc(C)c(C)c2)c(=O)c(C#N)c1C	none
NS(=O)(=O)c1ccc(N2N=C(c3ccccc3)CC2c2ccccc2)cc1 (stereo not given)	TRPC4 PAM 11
Cc1cccn2c(=O)c3cc(S(=O)(=O)c4ccccc4)c(=N)n(Cc4ccco4)c3nc12	TRPC4 PAM 10
Cc1ccccc1C(OCC(O)CN1CCC(C(N)=O)CC1)c1ccccc1 (stereo not given)	none
COc1ccc(S(=O)(=O)NC2CCCC2)c(Cl)c1Cl	TRPC4 PAM 11
O=C(Cc1cccs1)NNC(=S)NC(=O)c1ccccc1	TRPC4 act 52
CCCN(CCC)CCCNC(=O)c1ccc2c(Cl)c3c(nc2c1)CCC3	TRPC4 act 124
COCCNC(=O)c1cc2nc(-c3ccc(F)cc3)cc(C(F)(F)F)n2n1	none
COc1ccccc1C(=O)Nc1ccc2c(c1)CCCN2C(=O)c1cccs1	TRPC4 inh -6
CSc1cccc(NC(=O)CCNS(=O)(=O)c2ccc3[nH]c(=O)oc3c2)c1	none
CC(=O)c1ccc(N2CCN(C(=O)/C=C/c3ccc(S(=O)(=O)N4CCOCC4)cc3)CC2)cc1	none
CCOC(=O)c1[nH]c(C)c(C(=O)OCc2ccccc2F)c1C	none
COc1ccc(CCNC(=O)C2CCCN(c3ncnc4c3nc3n4CCCCC3)C2)c(OC)c1 (stereo not given)	none
COc1ccc(C(=O)C2CCCN(Cc3cn[nH]c3-c3ccc(F)cc3)C2)cc1OC (stereo not given)	TRPC4 act 44
O=[N+]([O-])c1ccc(N2CCN(CCOc3nonc3-c3ccccc3)CC2)c(Cl)c1	TRPC4 PAM 17
O=C1CCCc2nc(N3CCN(C(c4ccccc4)c4ccccc4)CC3)ncc21	TRPC4 act 43
O=C1CCC([N+](=O)[O-])C(c2ccccc2Cl)N1 (stereo not given)	none
CCOCCCNC(=O)/C(C#N)=C/c1ccc(Cl)c([N+](=O)[O-])c1	TRPC4 PAM 18
CC(=O)Nc1ccc(C(=O)NCC(c2ccco2)N(C)C)cc1 (stereo not given)	none
Nc1ccc(-c2nc3c(ccc4ccccc43)[nH]2)cc1	TRPC6 inh -9.5
CCC1(c2ccc(F)cc2)NC(=O)N(CC(=O)Nc2cccc(S(=O)(=O)N3CCCCC3)c2)C1=O (stereo not given)	TRPC4 PAM 12
Clc1cccc(OCCN2CCNCC2)c1	TRPC4 act 97
